The subject of data set [1] is MCF7. The data set can be described thus: Growth inhibition of human MCF7 cells at up to 10 uM after 72 hrs by celltiter-blue viability assay. The class given is functional, cell-based.
Data set [2] has as its system MCF7. As to the kind of experiment: Induction of DNA damage in human MCF7 cells assessed as H2AX phosphorylation up to 10 uM after 4 hrs by Western blot analysis. The class given is functional, cell-based. The essentials:
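In-cell Western: MCF7 at 10 000 cells/well, dosed 24 h later with 3-fold serial dilutions (final DMSO 0.1%); 4 h at 37 °C, paraformaldehyde fixation, anti-phospho-H2AX Ser139 with IR800 secondary, DRAQ5 for normalization (800/700 nm ratio); duplicate or triplicate wells, scaled to 0.1% DMSO (0%) and 10 μM etoposide (100%); nonlinear curve fit.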
(In general: A western blot detects proteins with antibodies after separation by electrophoresis.)

Data set [3] deals with HCT-15. The data set can be described thus: Induction of DNA damage in human HCT15 cells assessed as H2AX phosphorylation after 4 hrs by Western blot analysis. Type of data set: functional, cell-based. The essentials:
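HCT-15 cells at 10 000/well, dosed 4 h at 37 °C, 0.1% DMSO final. In-cell Western with anti-phospho-H2AX (Ser139) and DRAQ5. 800/700 nm ratio normalized to 0.1% DMSO (0%) and 10 μM etoposide (100%). Curve fit by nonlinear regression.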

The test system of data set [4] is HCT-15. As to the kind of experiment: Cytotoxicity against MDR1 expressing human HCT15 cells. The class given is functional, cell-based. The essentials: (§1)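 Cells (HUVEC from Lonza, others from ATCC) seeded at 2500–10 000 cells/well 24 h before dosing. 3-fold serial dilutions in DMSO, 0.1% DMSO final. Cell-Titer Blue read at 0 h and 72 h.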
The test system of data set [5] is MCF7. The data set can be described thus: Growth inhibition of human MCF7 cells after 72 hrs by celltiter-blue viability assay. Type of data set: functional. The essentials:
as §1
For orientation: Alamar Blue is a resazurin reagent that responds to reducing activity.

Data set [6] can be described thus: Growth inhibition of human MCF10A cells after 72 hrs by celltiter-blue viability assay. Type of data set: cell-based, MCF-10A. Put shortly: as §1
Data set [7] concerns PC-3. As to the kind of experiment: Growth inhibition of human PC3 cells after 72 hrs by celltiter-blue viability assay. The class given is functional. Particulars: PC-3, 72 h. Put shortly: as §1
Data set [8] deals with MCF7. The data set can be described thus: Selectivity ratio of GI50 for human MCF7 cells over GI50 for human MCF10A cells.
In data set [9] the test system is HCT-15. The data set can be described thus: Induction of DNA damage in human HCT15 cells assessed as H2AX phosphorylation after 1 hr by Western blot analysis. Type of data set: functional, cell-based. The essentials: (§2)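 In-cell Western for pSer139 H2AX after 1 h dosing. Cells at 10 000/well plated 24 h ahead, 0.1% DMSO final. Fixed in 4% paraformaldehyde, permeabilized, stained with anti-phospho-H2AX plus IR800CW secondary and DRAQ5. 800/700 nm ratio, duplicate or triplicate wells, normalized to 0.1% DMSO (0%) and 10 μM etoposide (100%).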

In data set [10] the test system is Liver. As to the kind of experiment: Induction of DNA damage in human liver microsomes assessed as conversion of supercoiled plasmid DNA to nicked DNA by at 100 nM by agarose gel electrophoresis in presence of NADPH generating system. Type of data set: functional. Particulars: Microsome. Put shortly: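 Supercoiled pLenti6 plasmid (120 μg/mL) incubated 4 h at 37 °C with compound (100 nM–1 μM, 1% DMSO) plus or minus human liver microsomes (0.25 mg/mL) and NADPH regenerating system (1.5 mM NADP, 12.5 mM G6P, 0.25 U/mL G6PDH, 100 mM phosphate pH 7.5, 5 mM MgCl2). Phenol/chloroform stop, DNA purified, 0.8% agarose gel for nicked versus supercoiled forms.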

The test system of data set [11] is HeLa. As to the kind of experiment: Induction of DNA damage in human HeLa cells assessed as H2AX phosphorylation after 1 hr by Western blot analysis. The class given is functional, cell-based. Put shortly:
as §2

Data set [12] relates to MDA-MB-231. The data set can be described thus: Growth inhibition of human MDA-MB-231 cells after 72 hrs by celltiter-blue viability assay. The class given is functional. The settings on record: MDA-MB-231, 72 h. The essentials:
as §1

Data set [13] has as its system HCT-15. The data set can be described thus: Growth inhibition of human HCT15 cells after 72 hrs by celltiter-blue viability assay. The class given is functional. The settings on record: HCT-15, 72 h. Put shortly:
as §1

Data set [14] has as its system HCT-15. The data set can be described thus: Ratio of austocystin D GI50 to verapamil GI50 for MDR1 expressing human HCT15 cells. The class given is functional.
Data set [15] deals with SW-620. The data set can be described thus: Growth inhibition of human SW620 cells after 72 hrs by celltiter-blue viability assay. The class given is functional. Particulars: SW-620, 72 h. The essentials: as §1
The nature of data set [16]: Growth inhibition of human MES-SA cells after 72 hrs by celltiter-blue viability assay. The class given is functional. The essentials:
as §1

Data set [17] deals with HCT-15. The data set can be described thus: Induction of DNA damage in human HCT15 cells assessed as H2AX phosphorylation after 4 hrs by Western blot analysis presence of CYP inhibitor ketoconazole. Type of data set: functional, cell-based. Put shortly:
(§3)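 Cells pretreated 1 h with 10 μM ketoconazole, then dosed 4 h. pSer139 H2AX measured by in-cell Western as 800/700 nm ratio (DRAQ5 normalization), scaled to 0.1% DMSO (0%) and 10 μM etoposide (100%). In SW620 cells, test agent at 10 μM with 20 μM camptothecin as comparator.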

The target of data set [18] is ATP-dependent translocase ABCB1 (Homo sapiens, UniProt P08183). The data set can be described thus: Inhibition of MDR1 in human HCT15 cells assessed as calcein-AM efflux at 10 uM by fluorescence assay. The class given is cell-based. The settings on record: hct-15, 10 µM.
Data set [19] has as its system HCT-15. As to the kind of experiment: Growth inhibition of human HCT15 cells at 0.5 to 2 uM after 72 hrs by celltiter-blue viability assay in presence of CYP inhibitor ketoconazole. The class given is functional, cell-based. Put shortly:
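HCT-15 cells exposed to 0.5, 1 or 2 μM test agent across a ketoconazole dose range, 0.1% DMSO final. Cell-Titer Blue read at 0 and 72 h. Growth normalized to DMSO controls at 0 h and 72 h.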

Data set [20] is described as follows: Growth inhibition of human MES-SA/MX2 cells after 72 hrs by celltiter-blue viability assay. Particulars: MX2, 72 h. The class given is functional. The essentials:
as §1

Data set [21] can be described thus: Growth inhibition of human U87 cells after 72 hrs by celltiter-blue viability assay. The class given is functional, U-87MG ATCC. Particulars: U-87 MG. The essentials:
as §1

The test system of data set [22] is HeLa. As to the kind of experiment: Growth inhibition of human HeLa cells after 72 hrs by celltiter-blue viability assay. Type of data set: functional. The essentials: as §1
Data set [23] has as its system SW-620. As to the kind of experiment: Induction of DNA damage in human SW620 cells assessed as H2AX phosphorylation after 1 hr by Western blot analysis. Type of data set: functional, cell-based. Put shortly: as §2
For data set [24], the system named is A549. The data set can be described thus: Growth inhibition of human A549 cells after 72 hrs by celltiter-blue viability assay. The class given is functional. The settings on record: A549, 72 h. The essentials: as §1
Data set [25] in a line: Growth inhibition of HUVEC after 72 hrs by celltiter-blue viability assay. Type of data set: cell-based. The settings on record: human. The essentials: as §1
For data set [26], the system named is MCF7. The data set can be described thus: Selectivity ratio of GI50 for human MCF7 cells over GI50 for human MES-SA cells. Type of data set: functional.
Data set [27] deals with SR. As to the kind of experiment: Growth inhibition of human SR cells after 72 hrs by celltiter-blue viability assay. The class given is functional. The essentials:
as §1

Data set [28] concerns SW-620. The data set can be described thus: Induction of DNA damage in human SW620 cells assessed as H2AX phosphorylation at 10 uM in presence of CYP inhibitor ketoconazole. Type of data set: functional, cell-based. Put shortly:
as §3

Data set [29] relates to MCF-10A. As to the kind of experiment: Growth inhibition of human MCF10A cells after 72 hrs by celltiter-blue viability assay relative to control. The class given is cell-based. The essentials: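 MCF10A seeded at 2500–10 000 cells/well 24 h before dosing. 3-fold serial dilutions, 0.1% DMSO final. Cell-Titer Blue read at 0 and 72 h. Growth normalized to DMSO controls at 0 h (0%) and 72 h (100%). Dose-response fitted by nonlinear regression.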

Data on seven compounds can be found in ChEMBL document CHEMBL2163277, “The selectivity of austocystin D arises from cell-line-specific drug activation by cytochrome P450 enzymes” (J Nat Prod, 2011).

The source made the active and inactive calls. The rule behind the calls is not given here.

Sequence of ATP-dependent translocase ABCB1 (P08183 whole entry): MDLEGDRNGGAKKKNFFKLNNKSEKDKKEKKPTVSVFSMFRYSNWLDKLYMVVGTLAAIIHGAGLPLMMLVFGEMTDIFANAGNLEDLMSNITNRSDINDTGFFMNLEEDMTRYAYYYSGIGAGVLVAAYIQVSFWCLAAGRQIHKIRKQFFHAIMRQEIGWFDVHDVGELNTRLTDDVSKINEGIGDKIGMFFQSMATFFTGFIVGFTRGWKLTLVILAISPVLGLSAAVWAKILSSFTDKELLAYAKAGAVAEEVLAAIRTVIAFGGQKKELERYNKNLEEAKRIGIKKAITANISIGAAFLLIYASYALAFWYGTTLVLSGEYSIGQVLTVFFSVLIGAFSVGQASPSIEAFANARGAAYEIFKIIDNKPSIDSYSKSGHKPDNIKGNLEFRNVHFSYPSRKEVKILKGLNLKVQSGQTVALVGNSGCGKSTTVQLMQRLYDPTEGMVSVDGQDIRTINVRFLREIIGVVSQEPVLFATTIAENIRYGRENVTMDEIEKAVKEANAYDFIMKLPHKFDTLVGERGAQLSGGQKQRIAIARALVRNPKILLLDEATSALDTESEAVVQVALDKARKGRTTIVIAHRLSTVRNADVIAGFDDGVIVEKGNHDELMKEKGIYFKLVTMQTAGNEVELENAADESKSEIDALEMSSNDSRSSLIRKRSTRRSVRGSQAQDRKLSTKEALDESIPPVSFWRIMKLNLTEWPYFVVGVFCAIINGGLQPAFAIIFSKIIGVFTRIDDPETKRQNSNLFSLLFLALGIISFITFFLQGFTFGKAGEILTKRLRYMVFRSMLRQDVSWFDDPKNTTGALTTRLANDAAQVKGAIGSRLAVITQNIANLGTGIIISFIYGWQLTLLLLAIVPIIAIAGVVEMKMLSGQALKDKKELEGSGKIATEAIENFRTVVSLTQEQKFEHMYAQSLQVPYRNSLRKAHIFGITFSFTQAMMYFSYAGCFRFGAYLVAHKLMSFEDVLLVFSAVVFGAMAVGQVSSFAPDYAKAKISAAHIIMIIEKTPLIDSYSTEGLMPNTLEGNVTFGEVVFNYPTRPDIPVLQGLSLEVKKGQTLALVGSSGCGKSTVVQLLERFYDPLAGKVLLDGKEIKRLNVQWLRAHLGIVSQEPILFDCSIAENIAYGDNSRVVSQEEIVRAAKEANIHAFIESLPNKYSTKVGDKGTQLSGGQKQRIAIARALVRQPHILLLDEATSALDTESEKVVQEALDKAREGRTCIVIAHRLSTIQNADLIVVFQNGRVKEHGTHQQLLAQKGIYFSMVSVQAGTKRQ

With `CC(C)(O)CCc1ccc(O)c2c(=O)c3c(O)c4c(cc3oc12)O[C@H]1OCC[C@@]41O`, the “growth inhibition (GI)” value in data set [1] is “inactive”. In addition, the outcome in data set [2] was inactive.

Consider `CC[C@@]1(O)C(=O)OCc2c1cc1n(c2=O)Cc2cc3ccccc3nc2-1`, for which, in data set [3], the Activity entry is “Dose-dependent effect”.

On to `COc1ccc(CCN(C)CCCC(C#N)(c2ccc(OC)c(OC)c2)C(C)C)cc1OC` (stereo not drawn), for which the result in data set [4] was Active.

`COc1cc2c(c3oc(=O)c4c(c13)CCC4=O)[C@@H]1C=CO[C@@H]1O2` [AFLATOXIN]: the 50% growth inhibitory concentration (GI50) in data set [5] was over 5 µM. Further, the GI50 at 72 h in data set [6] is over 5 µM.

Take `CC(C)(O)CCc1ccc(O)c2c(=O)c3c(O)c4c(cc3oc12)O[C@H]1OC=C[C@@]41O` [AUSTOCYSTIN D]: the GI50 in data set [7] was 0.003 µM; in data set [12], 0.549 µM; in data set [13], 0.042 µM; in data set [5] (MCF7, 72 h), under 0.001 µM; in data set [15], 0.027 µM; in data set [16] it was over 10 µM. The GI50 was 3.36 µM in [20]; 4.95 µM in data set [21]; over 5 µM in data set [22]; over 5 µM in [24]; 0.016 µM in data set [27]. The RatioGI50 was over 1000 in data set [8], over 1000 in data set [14] and over 10000 in [26]. In addition, the outcome in data set [9], in data set [10], in [11], in data set [23] and in data set [4] was Active. The result in data set [17] and in [28] was inactive. Further, the “inhibition (INH)” value in data set [18] is given as “Active”. The “growth inhibition (GI)” value in [19] is “inactive”. Further, the figures for the GI50 at 72 h in [6] and in [25] were 3.51 µM and 4.25 µM, respectively.

In the case of `COc1cccc2c1C(=O)c1c(O)c3c(c(O)c1C2=O)C[C@@](O)(C(=O)CO)C[C@@H]3O[C@H]1C[C@H](N)[C@H](O)[C@H](C)O1` [DOXORUBICIN], the “fold change (FC)” value in data set [29] is reported as 50. For the same compound, in [5] (MCF7, 72 h), the concentration for 50% growth inhibition (GI50) is over 5 µM. Also, the Activity result in [3] is “Dose-dependent effect”. This compound showed a GI50 at 72 h in data set [6] of over 5 µM.

`COc1cc([C@@H]2c3cc4c(cc3[C@@H](O[C@@H]3O[C@@H]5CO[C@@H](C)O[C@H]5[C@H](O)[C@H]3O)[C@H]3COC(=O)[C@H]23)OCO4)cc(OC)c1O` [ETOPOSIDE]: in data set [29], the “fold change (FC)” value is listed as 50. Moreover, the GI50 in data set [5] (MCF7, 72 h) is over 5 µM. In [6], the GI50 at 72 h is over 5 µM.

One may read the GI50 as the concentration giving 50% growth inhibition. A high value points to less potent growth inhibition.
